The term IC50 denotes the concentration that inhibits the measured activity by half.

From ChEMBL document CHEMBL3621080, “Dihydrithieno[2,3-b]naphto-4,9-dione analogues as anticancer agents: Synthesis and in cell pharmacological studies” (Eur J Med Chem, 2015) come the findings set out here.

Active and inactive are the calls of the source. The calls are words filed in the database; no cut-off is given here.

Data set [1] can be described thus: Antiproliferative activity against human HuH7 cells assessed as growth inhibition incubated for 48 hrs by MTT assay. Format: functional, cell-based. Conditions: Huh-7, 48 h. Put shortly: (§1)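 Cell lines were grown at 37 °C in 5% CO2 with 10% FBS and penicillin/streptomycin, in DMEM for HuH7 and LN229 and in RPMI-1640 for BxPC3 and MCF7. Cells were seeded at 10^5 per well and left 24 h to attach. Compounds were then added at […] for 48 h. MTT at 1 mg/mL was applied for 2 h at 37 °C in the dark, formazan was dissolved in DMSO and read at 570 nm. Results are relative to 0.5% DMSO vehicle control, with IC50 by linear/polynomial regression, in triplicate.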
On the technique in general: Formazan colour is commonly taken as a measure of viable cells.

In the next data set the test system is MCF7. As to the kind of experiment: Antiproliferative activity against human MCF7 cells assessed as growth inhibition incubated for 48 hrs by MTT assay. It counts as functional, cell-based. As to conditions: MCF7, 48 h. Put shortly:
as §1

The nature of data set [2]: Antiproliferative activity against human LN229 cells assessed as growth inhibition incubated for 48 hrs by MTT assay. It counts as functional, cell-based. Conditions: LN-229, 48 h. Put shortly: as §1
Data set [3] can be described thus: Antiproliferative activity against human BxPC3 cells assessed as growth inhibition incubated for 48 hrs by MTT assay. Format: functional, cell-based. As to conditions: BXPC-3, 48 h. The method in brief: as §1
Data set [4] can be described thus: (§2) Cytotoxicity against rat H9c2 cells assessed as cell growth at 2.5 uM incubated for 48 hrs by MTT assay relative to control. It counts as cell-based. As to conditions: H9c2 cells, read-out: Activity.
The subject of data set [5] is H9c2. As to the kind of experiment: Cytotoxicity against rat H9c2 cell membrane assessed as induction of lipid peroxidation at 2.5 uM incubated for 48 hrs by TBARS method. Conditions: h9c2, 48 h. Format: cell-based. Put shortly:
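H9C2 cells were treated for 48 h at […] and lysed in ice-cold Tris/NaCl/EDTA/1% Triton with protease inhibitors. Membranes were pelleted at 1200 g for 10 min and the protein content measured. Membrane aliquots were heated at 100 °C for 30 min in 15% TCA/0.3% TBA in 0.12 N HCl, cooled and centrifuged, and the TBA adduct read at 532 nm. Values are per mg protein, mean ± SEM, n=3.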

A short description of data set [6]: Cytotoxicity against human LN229 cells assessed as growth inhibition at 0.6 uM incubated for 48 hrs by MTT assay relative to control. It counts as functional, LN-229. Further details: scale not given: the % may be the effect or the level left.
Data set [7] has as its system H9c2. Described as §2. It counts as cell-based. Conditions: h9c2, 48 h, 2.5 µM.
Data set [8] is described as follows: Drug uptake in human LN229 cell cytoplasm at 0.6 uM incubated for 48 hrs by confocal microscopy. It counts as ADME, cell-based. As to conditions: ln229, 48 h. Put shortly: (§3)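 LN229 cells were treated for 48 h at […] and fixed in 4% paraformaldehyde. Nuclei were counterstained with DAPI and vimentin immunostained. Compound localisation was imaged by its red signal using confocal microscopy.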

Data set [9] relates to LN-229. Nature of the data set: Inhibition of glucose uptake in human LN229 cells assessed as glucose concentration per ug protein at 0.6 uM incubated for 48 hrs by liquid scintillation method (reference value: 98 +/- 8 mg/dl/ug protein). It counts as functional.
In data set [10] the test system is LN-229. Nature of the data set: Induction of cell differentiation in human LN229 cells assessed as vimentin remodelling at 0.6 uM incubated for 48 hrs by immunostaining method. Format: functional, cell-based. Put shortly: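 LN229 cells were treated for 48 h at […], fixed in 4% paraformaldehyde and permeabilised 5 min in 1% Triton. They were stained with anti-vimentin (1:1000) followed by Cy3 anti-rabbit IgG (1:200, 45 min), with DAPI nuclei, and imaged by confocal microscopy.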

Data set [11] is described as follows: Down regulation of AKT expression in human LN229 cells at 0.6 uM incubated for 48 hrs by Western blot method. Format: functional, cell-based. Conditions: LN-229. The method in brief:
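LN229 cells grown in DMEM with 10% FBS and penicillin/streptomycin at 37 °C, 5% CO2, treated 48 h. Cells washed in ice-cold PBS/BSA and lysed in Triton/deoxycholate buffer with protease inhibitors. Equal protein run on SDS-PAGE, then nitrocellulose. Anti-AKT overnight in TBS/1% milk/0.05% Tween 20; tubulin also probed. HRP secondary 1 h at room temperature.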

In data set [12] the test system is LN-229. As to the kind of experiment: Induction of lipid peroxidation in human LN229 cells assessed as increase in TBARS level at 0.6 uM incubated for 48 hrs by TBARS assay. It counts as functional. The method in brief: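 LN229 cells in DMEM with 10% FBS, treated 48 h. Lysed in ice-cold Tris/NaCl/EDTA/1% Triton with protease inhibitors, spun 1200 g for 10 min; membrane pellet redissolved and protein measured. Membranes heated with 15% TCA/0.3% TBA in 0.12 N HCl at 100 °C for 30 min, cooled, spun 15,000 g, read at 532 nm. TBARS expressed per mg protein; mean of three experiments.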

The test system of data set [13] is LN-229. As to the kind of experiment: Inhibition of glucose uptake in human LN229 cells assessed as glucose concentration per ug protein at 0.6 uM incubated for 48 hrs by liquid scintillation method relative to control. It counts as functional.
Data set [14] concerns LN-229. Nature of the data set: Induction of apoptosis in human LN229 cells assessed as caspase-3 activation at 0.6 uM incubated for 48 hrs by cell-free caspase-3 activity assay.
Data set [15] can be described thus: Drug uptake in human LN229 cell nucleus at 0.6 uM incubated for 48 hrs by confocal microscopy. It counts as ADME, cell-based. As to conditions: ln229, 48 h. The method in brief:
as §3

On to `Cl.O=C(CN1CCCCC1)NC1(CO)CSC2=C1C(=O)c1ccccc1C2=O` (configuration not stated), for which the IC50 in data set [1] is 0.96 µM; in the data set on MCF7, 1.26 µM; in data set [2], 0.51 µM; in data set [3] it was 2.51 µM. Besides, the viability at 48 h, 2.5 µM in [4] amounted to 83%. In addition, the Activity result with H9c2 [5] is “Toxic”.
With `O=C(CNc1ccc(Cl)cc1)NC1(CO)CSC2=C1C(=O)c1ccccc1C2=O` (configuration not stated), the IC50 came to 3.51 µM in data set [1], 2.12 µM in the data set on MCF7, 1.23 µM in [2] and 2.18 µM in [3].
With `Cl.O=C(CN1CCCCC1)N[C@@]1(C(=O)NCc2ccc(Cl)cc2)CSC2=C1C(=O)c1ccccc1C2=O`, in data set [6], the Activity was 50%.
As for `Cl.O=C(CN1CCCCC1)N[C@]1(C(=O)NCc2ccc(Cl)cc2)CSC2=C1C(=O)c1ccccc1C2=O`, in [6], the Activity was 48%.
Consider `O=C(CNCc1ccc(Cl)cc1)NC1(CO)CSC2=C1C(=O)c1ccccc1C2=O` (configuration not stated), for which the IC50 in data set [1] is 3.9 µM; in the data set with MCF7, 1.72 µM; in [2] it was 1.25 µM; in data set [3], 1.68 µM.
For `Cl.O=C(CN1CCCCC1)NC1(C(=O)NCc2ccc(Cl)cc2)CSC2=C1C(=O)c1ccccc1C2=O` (configuration not stated), the IC50 in data set [1] amounted to 1.02 µM; with MCF7, 0.82 µM; in data set [2], 0.61 µM; in data set [3], 0.83 µM. Besides, the Activity entry was “Non-toxic” with H9c2 [7], “Non-toxic” with H9c2 [5], 50% in data set [6] and 215 mg/dL in the data set on LN-229 [9]. Besides, the Drug uptake result in data set [8] is “Active”. In the data set on LN-229 [10], the result was Active. Moreover, the fold change (FC) turned out to be 2 in [11], 5 in the data set with LN-229 [12], 2.2 in the data set with LN-229 [13] and 3 in the data set on LN-229 [14].
`O=C(NC1(C(=O)NCc2ccc(Cl)cc2)CSC2=C1C(=O)c1ccccc1C2=O)c1ccc(Cl)cc1` (configuration not stated): the IC50 in data set [1] was 0.44 µM; with MCF7 it was 0.47 µM; in data set [2], 0.32 µM; in data set [3], 0.66 µM. Further, the viability at 48 h, 2.5 µM in data set [4] was determined as 61%. In the data set with H9c2 [5], the Activity result was “Toxic”.
Take `COc1cccc2c1C(=O)c1c(O)c3c(c(O)c1C2=O)C[C@@](O)(C(=O)CO)C[C@@H]3O[C@H]1C[C@H](N)[C@H](O)[C@H](C)O1` [DOXORUBICIN]: the IC50 in data set [1] is 1.11 µM; in data set [2] it was 2.25 µM; in data set [3] it was 1.78 µM. Besides, the viability at 48 h, 2.5 µM in data set [4] worked out at 53%. The Activity entry in the data set with H9c2 [5] was “Toxic”; in the data set on LN-229 [9], 120 mg/dL. Moreover, the Drug uptake entry in data set [15] was “Active”.
Turning to `O=C(NC1(CO)CSC2=C1C(=O)c1ccccc1C2=O)c1ccc(Cl)cc1` (configuration not stated), the IC50 (in data set [1]; in the data set on MCF7; in [2]; in data set [3]) was > 10 µM each time.
